Screening results from PubChem BioAssay.
RAM inhibit: inhibitors of the yeast RAM network, primary screen, dse1pr::URA3 reporter, 5-FOA selection. S. cerevisiae dse1pr::URA3 reporter, 5-FOA growth OD615, 2 d; analog-sensitive cbk1-as2 kinase mutant strain. hit rate 1.8% among 190,000. inhibition, % at 50 µM;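 active means inhibition above a set limit, 3 SD over mean compound inhibition, cut at about 8.4% in these data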;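 further: 0% = DMSO-only wells with no growth and 100% = 10 µM 1-NA-PP1 full growth; inhibition rescues growth on 5-FOA so higher OD means more RAM inhibition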
Mdm2 ligase inh: MDM2-luciferase reporter signal enhancers, primary screen, MDM2 E3 ligase inhibitor project, cell-based, luminescence, 1536-well; AID 1230, 2008; signal enhancement, % at 5 µM; cell-based MDM2 ubiquitination luciferase reporter, 2 h; 0 = plate control, 100 = twice control, blank-subtracted; hit rate 0.11% among 210,000; E3 ubiquitin-protein ligase Mdm2 (Homo sapiens), Q00987;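 active means signal enhancement of 30% or more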;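 further: luminescence tracks abundance of the self-degrading MDM2-luciferase fusion protein; higher signal means inhibition of MDM2 E3 ligase activity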
Target sequence (Q00987 whole entry, looked up, the tested form may be a part): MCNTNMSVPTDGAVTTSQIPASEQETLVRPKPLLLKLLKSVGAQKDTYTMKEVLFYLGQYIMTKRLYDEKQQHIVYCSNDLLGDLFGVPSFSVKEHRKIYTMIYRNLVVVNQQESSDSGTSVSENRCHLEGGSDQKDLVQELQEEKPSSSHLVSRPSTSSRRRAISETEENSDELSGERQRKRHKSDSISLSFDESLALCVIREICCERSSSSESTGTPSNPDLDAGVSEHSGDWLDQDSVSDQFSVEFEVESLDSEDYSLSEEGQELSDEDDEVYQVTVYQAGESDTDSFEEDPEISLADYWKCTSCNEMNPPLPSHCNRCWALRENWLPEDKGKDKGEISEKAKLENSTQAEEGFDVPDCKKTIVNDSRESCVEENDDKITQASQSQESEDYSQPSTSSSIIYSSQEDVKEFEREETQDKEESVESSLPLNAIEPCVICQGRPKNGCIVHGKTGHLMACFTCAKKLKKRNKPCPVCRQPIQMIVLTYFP
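Test system: stable mammalian line carrying autodegrading MDM2–luciferase fusion reporter; quantity: 2000 cells in each well; times: 4 h cell settling then 2 h compound exposure, 37 °C; detection: luminescence with SteadyLite reagent, 15 min at room temperature; evaluation: percent signal gain over controls, blank-subtracted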
INS promoter inh: inhibitors of insulin promoter-driven GFP, primary screen, imaging, TRM-6 cells, eGFP reporter, cell count; reporter expression induced with tamoxifen; inhibition, % at 2 µM; hit rate 0.9% among 130,000;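 active means inhibition above the mean plus 3 SD, with well images judged a real hit on visual review, cut at about 60% in these data, passing the limit was not always enough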
Yeast lifespan up: compounds extending yeast replicative lifespan, primary screen, S. cerevisiae, OD615 | S. cerevisiae growth with nicotinamide; deaD strain in restrictive glucose medium | hit rate 0.68% among 130,000 | inhibition of the nicotinamide effect, % at 10 µM | AID 775, 2007;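 active means inhibition above a set limit, placed 3 SD over the median of all compounds, cut at about 26% in these data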;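 further: 0% = nicotinamide-treated wells and 100% = cells grown without nicotinamide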
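Assay system: engineered S. cerevisiae DeaD replicative-lifespan strain, galactose-grown log-phase cells; Buffer or medium: CSMM-D glucose medium, restrictive; Probe or stimulus: nicotinamide 1.5 mM; Compound: single dose 10 µM compound, 0.25% DMSO; Schedule: 4 h preincubation then 48 h treatment at 30 °C; Technique: OD615 measurement.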
Yeast growth inh: growth inhibitors of yeast BB579 in restrictive medium, primary screen, yeast lifespan-shortening project, S. cerevisiae; OD615, 48 h; inhibition, % at 10 µM; hit rate 0.51% among 140,000;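 active means inhibition above a set limit, 3 SD over the mean compound inhibition, cut at about 44% in these data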
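Test system: Saccharomyces cerevisiae DeaD strain BB579, replicative lifespan model yeast | Buffer or medium: Restrictive CSMM-D medium | Doses: One dose, 10 µM compound with 0.25% DMSO | Incubation: 48 h exposure, 30 °C | Detection: Culture absorbance at 615 nm | Control set: Amphotericin B at 10 µg/mL as positive control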
Measles CPE: compounds protecting cells from measles virus cytopathic effect, primary screen, measles RdRp inhibitor project, single point, MLSMR library, absorbance. Measles virus-infected cells, CPE protection. protection (pct of control), % at 4 µM. hit rate 1.5% among 140,000. AID 841, 2007; in the data active means protection mostly above about 24%, no sharp cut-off; inactive means mostly below about 26%
Active calls of the source: *; i = inactive; · = no result given. Most compounds without a hit are left out; they make up all but 4% or so of the library.

SMILES | RAM inhibit | Mdm2 ligase inh | INS promoter inh | Yeast lifespan up | Yeast growth inh | Measles CPE
CCOc1ccc(C(=O)SC2=NCCS2)cc1 | 0.3 | -1.5 | · | 52.5* | -47.9 | 30.5*
O=C(Nc1nnc(CCN2CCOCC2)s1)C1CCCCC1 | 0.1 | -11.0 | · | -9.4 | -19.3 | 5.4
Cn1c(=O)c2c(nc(NCC3CCCO3)n2Cc2ccccc2)n(C)c1=O (stereo not given) | 0.9 | 3.2 | 81.4* | · | -3.5 | 3.1
COc1cc2nc(C3CCC3)nc(N3CCN(c4ccccc4OC)CC3)c2cc1OC | -0.3 | 9.3 | 0.0 | -6.5 | -42.6 | 11.3
Nc1cccc2c1C(=O)N(C(=O)c1ccc(Cl)c(S(=O)(=O)N3CCCCCC3)c1)C2=O | -0.7 | 6.9 | -13.0 | 75.4* | -48.2 | 8.1
COc1ccc(/C=N/NC(=O)COc2cc(C)cc(C)c2)cc1COC(C)=O | 7.4 | -4.0 | -53.9 | 6.3 | -55.2 | 1.7
CC1CCCCN1C(=O)Cn1cc(C#N)c2ccccc21 (stereo not given) | 0.8 | -6.8 | -461.5 | · | -10.8 | 39.7*
Cn1c(=O)c(=O)n(C)c2cc(S(=O)(=O)N3CC(=O)N(CCc4ccccc4)C(=O)C3)ccc21 | · | -23.5 | · | · | · | ·
O=C(COC(=O)C12CC3CC(CC(C3)C1)C2)NCCc1ccccc1 | -0.5 | -7.0 | -27.0 | 5.1 | 2.1 | 43.4*
O=C(Nc1ccc2nc(SCc3ccc(Cl)cc3)sc2c1)c1ccccc1C(=O)N1CCOCC1 | 6.5 | -32.5 | · | -12.4 | -18.4 | 13.7
Cc1ccc(S(=O)(=O)Oc2ccc(C)cc2/C=N/N=C2\NC(=O)C(C)S2)cc1 (stereo not given) | 1.7 | -3.9 | 79.0* | -2.3 | -42.0 | 8.6
CCN(c1ccccc1)S(=O)(=O)c1ccc(C(=O)Oc2ccc(C(C)=O)cc2)cc1 | 9.1* | -4.9 | -35.1 | 6.7 | -25.7 | 12.0
O=C(Nc1ccc2c(c1)OCCO2)C(=S)NCc1ccccc1 | 8.7* | -11.1 | 16.7 | · | · | ·
Cc1cc(C(=O)O)c(C)n1-c1ccccc1 | 1.0 | -16.7 | -5.4 | 14.0 | -69.0 | 39.6*
CC[n+]1c(-c2ccc(C)cc2)csc1Nc1c(C)n(C)n(-c2ccccc2)c1=O | 0.5 | 1.9 | · | -2.3 | -33.4 | 30.1*
O=C(NCCc1ccccc1)C1CCCN1C(=O)Nc1ccc(F)cc1 (stereo not given) | 0.3 | 3.2 | · | -5.1 | -27.1 | 28.6*
CCOC(=O)c1c(N)sc(C(O)(C(F)(F)F)C(F)(F)F)c1-c1ccc(Cl)cc1 | -1.4 | -13.7 | 28.6 | -11.6 | 51.7* | 34.0
N#Cc1nc(-c2cccs2)oc1NCc1ccc2c(c1)OCO2 | 0.1 | -15.4 | · | -22.3 | -7.8 | 11.4
CCN(CC)c1nc(OCCNC(=O)Nc2ccccc2)nc(N(CC)CC)n1 | 2.0 | -1.2 | 71.4* | -12.2 | -9.0 | 18.3
CCCCCCc1nc2ccccc2c(=O)n1NC(=O)c1c(O)c2cccc3c2n(c1=O)CC3 | · | · | 22.2 | · | · | ·
CC(C)c1nnc(NC(=O)c2c(O)c3cccc4c3n(c2=O)CCC4)s1 | 0.1 | -0.9 | · | 40.5* | -32.8 | 23.9
COc1ccc(C(=O)Nc2ccccc2C(=O)N2CCCCC2C)cc1 (stereo not given) | 2.0 | -6.3 | 23.5 | · | · | ·
CC(C)(C)NC(=O)CN1CCN(C(=O)CCl)CC1 | 1.4 | -21.6 | · | · | · | ·
COc1ccc(O)c(-c2cc(C(F)(F)C(F)F)nc(-c3ccccc3)n2)c1 | 9.1* | -16.5 | -12.2 | -0.9 | -16.8 | 11.7
CC(=O)c1ccc(NC(=O)C(Cc2ccccc2)n2cccc2)cc1 (stereo not given) | · | -7.7 | · | · | · | ·
SMILES | RAM inhibit | Mdm2 ligase inh | INS promoter inh | Yeast lifespan up | Yeast growth inh | Measles CPE
c1ccc(Oc2cc(-c3ccccc3)nc(-c3ccccc3)n2)cc1 | 10.0* | -0.9 | -6.9 | 2.5 | -24.3 | 6.0
CCCc1[nH]nc2c1C(c1ccc(OC)c(CSC3=NCCS3)c1)C(C#N)=C(N)O2 (stereo not given) | 0.7 | 3.2 | -19.0 | -3.2 | -38.6 | 27.9*
Cc1cc(C)n2nc(N)c(N=Nc3ccc(Cl)cc3)c2n1 | 9.5* | 4.9 | 15.4 | -3.4 | -34.0 | 7.0
Cn1ncc(Cl)c1C(=O)NC(=S)Nc1sc2c(c1C#N)CCCCC2 | 1.1 | -3.6 | · | -11.4 | -46.5 | 7.5
COc1cc(NS(=O)(=O)c2ccc(NC(=S)NC(=O)/C=C/c3ccc(F)cc3)cc2)ncn1 | · | -12.7 | · | · | · | ·
CC(C)(C)n1nnnc1C(c1cccs1)N(Cc1cccnc1)Cc1ccco1 (stereo not given) | 0.0 | -14.7 | -28.9 | -1.0 | -82.5 | 14.8
Cn1nc(C(=O)OCc2ccc(F)cc2)c2ccccc2c1=O | 10.1* | -11.4 | -83.3 | · | · | ·
Nc1[nH]ncc1-c1ccccc1 | 1.5 | 3.3 | 2.7 | · | · | ·
COc1ccccc1OCC(=O)n1cc(C(=O)c2cc(Cl)cc(Cl)c2O)cn1 | -1.5 | -2.9 | 13.3 | -8.3 | 45.3* | 3.9
O=C(O)c1ccccc1-c1nc2ccccc2[nH]1 | -0.7 | -26.7 | · | · | · | ·
C/C(CCC(C)C)=N\Nc1cc(C)c2ccccc2n1 | 0.4 | -16.8 | · | · | · | ·
CCN(c1ccccc1)S(=O)(=O)c1ccc(C(=O)OC(C)C(=O)NCCC2=CCCCC2)cc1 (stereo not given) | 9.0* | -2.5 | 5.1 | 3.4 | -12.3 | 4.9
CC(C)OC(=O)CCNc1n[nH]c(=O)[nH]c1=O | 2.7 | · | i | -7.0 | -12.3 | 7.8
COc1ccc(NC(=O)/C=C/c2cc(OC)c(OC)c(OC)c2)cn1 | 9.0* | 0.1 | -25.0 | · | · | ·
CCn1c(SCC(=O)NCc2cccs2)nnc1-c1ccco1 | 0.2 | -4.1 | · | -3.5 | -39.5 | 25.6*
CCCCOC(=O)Nc1sc2c(c1C(=O)OC)CCC2 | -0.6 | -1.4 | 30.4 | · | -45.0 | 11.3
COC(=O)c1sccc1N(C)S(C)(=O)=O | 1.8 | 3.4 | 11.1 | · | · | ·
Cc1nc(-c2ccc(Cl)cc2)sc1C1(C)CC(c2cccc(F)c2)=NO1 (stereo not given) | · | 9.7 | · | · | · | ·
ClCC1NCC(c2ccccc2Cl)c2c1[nH]c1ccccc21 (stereo not given) | 0.2 | -15.8 | i | · | · | ·
CCOC(=O)c1ccccc1NC(=O)c1cc(S(=O)(=O)N2CCOCC2)ccc1F | 1.2 | -4.9 | -9.7 | -10.0 | -11.0 | 1.9
COC(=O)c1cccc(NC(=O)CSc2nc3cccnc3n2C)c1 | 7.9 | -4.8 | · | -15.0 | -7.8 | 62.6*
CN(C(=O)c1cc(-n2cnnc2)ccc1Cl)c1ccccc1 | -0.6 | -5.7 | 13.8 | -1.2 | -12.9 | 33.8
O=C(NC(=S)NNC(=O)c1cnccn1)c1ccc(Cl)cc1 | · | -1.4 | · | · | · | ·
